According to PMC6309961 (The Journal of pharmacy and pharmacology, 2017):

How the values were obtained:
Format in all cases: biochemical
CYP2E1 = CYP2E1 (Homo sapiens, UniProt P05181); assay: index substrate turnover in pooled HLM, HPLC; settings: for IC50: human, microsomes
CYP1A2 = target: T1, CYP1A2 (Homo sapiens, UniProt P05177); assay: index substrate turnover in pooled HLM, HPLC; settings: microsomes
T1 sequence (P05177 2-516): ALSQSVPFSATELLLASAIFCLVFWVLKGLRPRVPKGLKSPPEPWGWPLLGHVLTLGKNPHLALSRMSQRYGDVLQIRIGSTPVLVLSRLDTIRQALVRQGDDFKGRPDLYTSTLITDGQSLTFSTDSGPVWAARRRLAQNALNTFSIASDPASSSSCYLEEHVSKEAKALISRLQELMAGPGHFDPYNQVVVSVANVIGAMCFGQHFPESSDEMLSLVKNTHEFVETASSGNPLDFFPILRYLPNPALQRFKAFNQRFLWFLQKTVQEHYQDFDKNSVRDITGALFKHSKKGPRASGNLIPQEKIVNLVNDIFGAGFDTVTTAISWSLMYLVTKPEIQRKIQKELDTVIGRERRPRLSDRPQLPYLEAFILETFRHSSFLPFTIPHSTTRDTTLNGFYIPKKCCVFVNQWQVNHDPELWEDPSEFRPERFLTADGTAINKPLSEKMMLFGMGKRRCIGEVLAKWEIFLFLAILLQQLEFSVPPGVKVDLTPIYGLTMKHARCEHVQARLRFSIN
Outline: (§1)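 Pooled HLMs (53 donors) in 50 mm phosphate pH 7.5 with 5 mm MgCl2, 0.5 mm NADP and an isocitrate/isocitric dehydrogenase regenerating system. Test compound at 0–600 μm (eight levels) was dried, reconstituted in 1% methanol, with or without 20-min 37°C preincubation. Substrates: phenacetin (1A2), bupropion (2B6), taxol (2C8), dextromethorphan (2D6). Acetonitrile stop (acidified for 2B6) with IS; HPLC-UV/fluorescence; duplicates; hyperbolic nonlinear-regression IC50.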

UGT1A6 = target: T2, UGT1A6 (Homo sapiens, UniProt P19224); assay: glucuronidation of index substrate in pooled HLM, HPLC-UV; settings: without preincubation; pH 7.5, 10 mM UDPGA, alamethicin
T2 sequence (P19224 27-532): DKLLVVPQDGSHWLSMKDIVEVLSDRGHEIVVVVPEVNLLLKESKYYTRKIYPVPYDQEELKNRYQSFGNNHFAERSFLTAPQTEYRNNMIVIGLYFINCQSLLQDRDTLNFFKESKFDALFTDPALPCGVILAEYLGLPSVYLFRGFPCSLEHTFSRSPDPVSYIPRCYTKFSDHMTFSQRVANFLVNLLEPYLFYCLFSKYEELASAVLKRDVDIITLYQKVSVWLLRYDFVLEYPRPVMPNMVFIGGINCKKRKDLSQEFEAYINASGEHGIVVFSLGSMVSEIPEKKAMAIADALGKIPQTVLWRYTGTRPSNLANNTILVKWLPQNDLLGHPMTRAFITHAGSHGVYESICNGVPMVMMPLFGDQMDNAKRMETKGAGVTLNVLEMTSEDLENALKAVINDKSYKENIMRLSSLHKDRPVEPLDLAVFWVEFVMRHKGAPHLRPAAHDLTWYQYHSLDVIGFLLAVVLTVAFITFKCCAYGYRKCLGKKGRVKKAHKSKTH

UGT2B15 = target: T3, UGT2B15 (Homo sapiens, UniProt P54855); assay: glucuronidation of index substrate in pooled HLM, HPLC-UV; settings: without preincubation; pH 7.5, 10 mM UDPGA, alamethicin
T3 sequence (P54855 24-530): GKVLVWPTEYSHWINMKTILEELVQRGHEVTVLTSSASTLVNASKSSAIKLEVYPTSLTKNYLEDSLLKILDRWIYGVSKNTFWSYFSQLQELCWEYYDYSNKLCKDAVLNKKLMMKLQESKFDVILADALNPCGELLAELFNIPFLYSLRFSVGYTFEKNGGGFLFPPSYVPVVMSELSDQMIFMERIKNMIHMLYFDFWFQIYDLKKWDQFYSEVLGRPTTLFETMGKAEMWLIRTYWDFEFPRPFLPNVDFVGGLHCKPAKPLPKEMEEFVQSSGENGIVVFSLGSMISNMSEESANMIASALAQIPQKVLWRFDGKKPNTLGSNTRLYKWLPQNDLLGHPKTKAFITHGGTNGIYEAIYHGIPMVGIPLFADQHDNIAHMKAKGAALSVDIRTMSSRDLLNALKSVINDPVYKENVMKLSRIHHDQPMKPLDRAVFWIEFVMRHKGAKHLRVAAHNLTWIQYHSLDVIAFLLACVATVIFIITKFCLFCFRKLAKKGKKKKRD
Outline: (§2)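 Pooled HLMs (53 donors, 50–500 μg/ml) in 50 mm phosphate pH 7.5 with 5 mm MgCl2 and alamethicin […]. Test compound at 0–250 μm (seven levels) was dried, reconstituted in 1% methanol and not preincubated. Reactions started with UDPGA (10 mm final). Substrates: AZT (UGT2B7), oxazepam (UGT2B15). Acetonitrile stop (acidified for UGT2B7) with IS; HPLC-UV; duplicates; IC50 by nonlinear regression.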

CYP2D6 = CYP2D6 (Homo sapiens, UniProt P10635); assay: index substrate turnover in pooled HLM, HPLC; settings: microsomes
Sequence of CYP2D6 (P10635 whole entry): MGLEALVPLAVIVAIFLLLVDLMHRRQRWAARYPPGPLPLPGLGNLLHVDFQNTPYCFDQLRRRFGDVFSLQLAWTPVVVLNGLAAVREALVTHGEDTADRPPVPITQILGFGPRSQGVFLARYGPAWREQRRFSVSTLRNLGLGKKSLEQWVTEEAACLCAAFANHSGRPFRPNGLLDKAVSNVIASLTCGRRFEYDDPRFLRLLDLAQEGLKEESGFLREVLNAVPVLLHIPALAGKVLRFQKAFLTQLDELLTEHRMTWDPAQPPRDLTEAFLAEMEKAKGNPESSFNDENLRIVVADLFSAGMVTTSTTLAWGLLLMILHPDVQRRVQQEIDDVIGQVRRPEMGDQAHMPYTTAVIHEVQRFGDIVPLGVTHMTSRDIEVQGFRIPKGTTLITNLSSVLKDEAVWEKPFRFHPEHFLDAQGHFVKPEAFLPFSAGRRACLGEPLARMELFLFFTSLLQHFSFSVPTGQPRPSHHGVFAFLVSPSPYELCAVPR
Outline: as §1

CYP2C8 = target: T4, CYP2C8 (Homo sapiens, UniProt P10632); assay: index substrate turnover in pooled HLM, HPLC; settings: microsomes
T4 sequence (P10632 1-490): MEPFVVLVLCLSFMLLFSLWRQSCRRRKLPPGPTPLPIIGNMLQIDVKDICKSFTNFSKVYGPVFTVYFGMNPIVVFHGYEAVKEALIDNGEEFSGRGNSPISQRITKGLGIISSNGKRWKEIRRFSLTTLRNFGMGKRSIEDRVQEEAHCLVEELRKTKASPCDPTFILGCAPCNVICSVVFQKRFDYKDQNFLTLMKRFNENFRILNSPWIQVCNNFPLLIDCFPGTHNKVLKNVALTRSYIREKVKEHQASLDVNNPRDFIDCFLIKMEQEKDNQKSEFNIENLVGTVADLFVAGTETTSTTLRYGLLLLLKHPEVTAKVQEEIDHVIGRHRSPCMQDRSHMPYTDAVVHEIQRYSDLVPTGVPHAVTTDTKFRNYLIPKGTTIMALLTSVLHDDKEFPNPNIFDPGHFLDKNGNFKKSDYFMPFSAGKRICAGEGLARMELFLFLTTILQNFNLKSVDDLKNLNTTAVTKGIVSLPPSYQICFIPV
Outline: as §1

CYP2B6 = target: T5, CYP2B6 (Homo sapiens, UniProt P20813); assay: index substrate turnover in pooled HLM, HPLC; settings: microsomes
T5 sequence (P20813 1-491): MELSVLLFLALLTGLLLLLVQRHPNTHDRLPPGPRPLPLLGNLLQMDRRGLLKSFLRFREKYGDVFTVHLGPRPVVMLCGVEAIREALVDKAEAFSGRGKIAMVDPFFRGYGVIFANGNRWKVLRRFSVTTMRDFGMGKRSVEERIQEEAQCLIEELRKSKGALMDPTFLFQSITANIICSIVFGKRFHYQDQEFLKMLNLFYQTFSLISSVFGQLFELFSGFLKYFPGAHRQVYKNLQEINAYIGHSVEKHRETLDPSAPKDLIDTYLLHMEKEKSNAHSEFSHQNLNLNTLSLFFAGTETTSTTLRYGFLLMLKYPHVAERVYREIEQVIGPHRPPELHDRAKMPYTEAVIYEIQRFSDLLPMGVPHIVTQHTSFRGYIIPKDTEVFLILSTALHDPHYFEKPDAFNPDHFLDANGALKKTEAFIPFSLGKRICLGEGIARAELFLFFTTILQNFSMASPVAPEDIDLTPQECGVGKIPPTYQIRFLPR
Outline: as §1

CYP2C9 = CYP2C9 (Homo sapiens, UniProt P11712); assay: index substrate turnover in pooled HLM, HPLC; settings: microsomes
Sequence of CYP2C9 (P11712 whole entry): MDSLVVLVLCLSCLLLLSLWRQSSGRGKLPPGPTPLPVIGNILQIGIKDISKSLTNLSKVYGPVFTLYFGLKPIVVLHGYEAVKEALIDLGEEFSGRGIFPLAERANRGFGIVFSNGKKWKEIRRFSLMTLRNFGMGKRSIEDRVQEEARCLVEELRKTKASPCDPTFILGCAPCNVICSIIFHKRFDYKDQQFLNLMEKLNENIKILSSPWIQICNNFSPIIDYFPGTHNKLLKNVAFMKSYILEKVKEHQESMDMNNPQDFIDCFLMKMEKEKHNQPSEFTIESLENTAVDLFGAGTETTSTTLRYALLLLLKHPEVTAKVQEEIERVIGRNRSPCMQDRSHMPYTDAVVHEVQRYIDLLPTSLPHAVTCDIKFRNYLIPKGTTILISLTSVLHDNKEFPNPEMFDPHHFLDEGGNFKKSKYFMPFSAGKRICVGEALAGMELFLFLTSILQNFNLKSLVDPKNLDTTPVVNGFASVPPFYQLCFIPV

CYP2C19 = CYP2C19 (Homo sapiens, UniProt P33261); assay: index substrate turnover in pooled HLM, HPLC; settings: microsomes
Sequence of CYP2C19 (P33261 whole entry): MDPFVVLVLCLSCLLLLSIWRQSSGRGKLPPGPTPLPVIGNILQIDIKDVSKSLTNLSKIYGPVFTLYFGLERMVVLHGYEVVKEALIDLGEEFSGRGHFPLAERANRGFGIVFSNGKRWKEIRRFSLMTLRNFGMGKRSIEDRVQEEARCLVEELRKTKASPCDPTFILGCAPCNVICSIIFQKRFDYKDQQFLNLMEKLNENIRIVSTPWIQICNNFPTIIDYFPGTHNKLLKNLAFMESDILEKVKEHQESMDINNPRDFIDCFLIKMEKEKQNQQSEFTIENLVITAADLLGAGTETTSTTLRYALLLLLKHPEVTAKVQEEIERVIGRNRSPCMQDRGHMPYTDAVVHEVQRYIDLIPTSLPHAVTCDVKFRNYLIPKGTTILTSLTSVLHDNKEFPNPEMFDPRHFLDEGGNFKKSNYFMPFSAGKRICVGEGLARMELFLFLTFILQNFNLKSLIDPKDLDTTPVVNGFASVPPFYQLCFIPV

UGT2B7 = target: T6, UGT2B7 (Homo sapiens, UniProt P16662); assay: glucuronidation of index substrate in pooled HLM, HPLC-UV; settings: without preincubation; pH 7.5, 10 mM UDPGA, alamethicin
T6 sequence (P16662 24-529): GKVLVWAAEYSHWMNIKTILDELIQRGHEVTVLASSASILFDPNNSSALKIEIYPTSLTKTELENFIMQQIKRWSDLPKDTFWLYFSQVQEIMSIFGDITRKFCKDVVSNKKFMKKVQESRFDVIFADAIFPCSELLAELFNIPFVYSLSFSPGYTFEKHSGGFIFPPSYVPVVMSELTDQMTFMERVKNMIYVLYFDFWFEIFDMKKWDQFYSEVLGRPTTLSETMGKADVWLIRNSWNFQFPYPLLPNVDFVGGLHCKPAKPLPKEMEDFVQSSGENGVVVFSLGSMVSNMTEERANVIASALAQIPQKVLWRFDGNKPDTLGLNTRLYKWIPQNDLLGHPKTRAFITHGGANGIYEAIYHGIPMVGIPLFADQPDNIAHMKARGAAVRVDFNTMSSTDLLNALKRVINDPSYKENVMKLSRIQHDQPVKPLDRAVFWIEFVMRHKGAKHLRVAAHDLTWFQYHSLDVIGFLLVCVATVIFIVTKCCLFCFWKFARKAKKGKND
Outline: as §2

[1] = without preincubation, 37 °C, solvent effect

Sequence of CYP2E1 (P05181 whole entry): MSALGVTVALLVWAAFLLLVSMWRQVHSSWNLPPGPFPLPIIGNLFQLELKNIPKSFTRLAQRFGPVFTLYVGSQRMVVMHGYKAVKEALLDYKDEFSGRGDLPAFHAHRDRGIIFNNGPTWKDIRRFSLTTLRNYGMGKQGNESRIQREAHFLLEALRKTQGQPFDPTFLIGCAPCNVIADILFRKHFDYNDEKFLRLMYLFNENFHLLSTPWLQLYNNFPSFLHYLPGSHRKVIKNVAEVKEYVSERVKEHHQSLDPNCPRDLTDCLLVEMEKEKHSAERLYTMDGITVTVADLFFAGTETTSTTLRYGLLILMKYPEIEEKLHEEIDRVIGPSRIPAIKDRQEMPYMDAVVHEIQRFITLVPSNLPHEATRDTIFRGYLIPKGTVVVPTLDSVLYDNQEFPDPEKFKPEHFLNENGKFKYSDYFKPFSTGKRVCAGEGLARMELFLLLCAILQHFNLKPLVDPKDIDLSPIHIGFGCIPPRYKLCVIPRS

Structure (SMILES) | MEOH / W/O (%) (CYP2E1; [1]) | IC50 (CYP1A2) [µM] | IC50 (UGT1A6) [µM] | IC50 (UGT2B15) [µM] | IC50 (CYP2D6) [µM] | IC50 (CYP2C8) [nM] | IC50 (CYP2B6) [µM] | IC50 (CYP2C9) [µM] | IC50 (CYP2E1) [µM] | IC50 (CYP2C19) [µM] | IC50 (UGT2B7) [µM] | DMSO / W/O (%) (CYP2E1; [1])
CO [methanol] | 0.63 % (v/v) |  |  |  |  |  |  |  |  |  |  | 
O=c1cc(-c2ccc(O)c(O)c2)oc2cc(O)cc(O)c12 [luteolin] |  | 3.5 | > 250 | > 250 | 153 | 2500 | 103 | 28.9 | 89.3 | 47.9 | > 250 | 
C[S+](C)[O-] [DMSO] |  |  |  |  |  |  |  |  |  |  |  | 0.06 % (v/v)
O=c1c(O)c(-c2ccc(O)c(O)c2)oc2cc(O)cc(O)c12 [quercetin] |  | 5.2 |  | > 250 | 234 | 2400 | 89.2 |  | 66.2 | 140 |  | 
